Calls of active or inactive are those of the source. No cut-off for these calls is given here.
Experiments:
PC-3 [1] = assay: Induction of morphological changes in human PC-3 cells assessed as reduction in cell density at 0.05 uM measured after 24 hrs by phase contrast microscopy; format: functional, cell-based
Method in brief: (§1)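 PC3 cells were seeded at 1×10^5 per well in 6-well plates and treated after 24 h, with or without 1 mM N-acetyl-L-cysteine. The same observation field was imaged by phase contrast microscopy at 1, 2, 3, 4 and 24 h. DMSO vehicle served as control.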

PC-3 [2] = assay: Cell cycle arrest in human PC-3 cells assessed as reduction in cell accumulation at S phase at 0.05 uM measured after 3 hrs by propidium iodide staining based flow cytometry; format: functional
Method in brief: (§2)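 PC3 cells seeded 1×10^5 per well in 6-well plates, exposed 3 h, with or without 1 mM N-acetyl-L-cysteine pretreatment; vehicle 0.1% DMSO. Harvested with trypsin-EDTA, fixed in 75% ethanol in PBS at 4 °C for 30 min, stained 1 h with RNase (1.5 mg mL^-1) and propidium iodide (90 μg mL^-1); DNA content by flow cytometry. Phase fractions compared with control by ANOVA/Tukey.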

PC-3 [3] = assay: Cytotoxicity against human PC-3 cells assessed as reduction in cell viability at 0.05 uM measured after 24 hrs in presence of antioxidant N-acetyl-L-cysteine by SRB assay; format: functional, cell-based
Method in brief: (§3)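 SRB assay: PC3 seeded 1×10^4 per well, after 24 h exposed 24 h at 37 °C, 5% CO2 with or without 1 mM N-acetyl-L-cysteine; vehicle 0.1% DMSO. Fixed with 15% TCA at 4 °C for 1 h, dried, stained 0.4% sulforhodamine B, dye solubilized in 10 mM Tris, absorbance 540 nm; ANOVA/Tukey.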

PC-3 [4] = assay: Induction of morphological changes in human PC-3 cells assessed as reduction in cell density at 0.05 uM measured after 24 hrs in presence of antioxidant N-acetyl-L-cysteine by phase contrast microscopy; format: functional, cell-based; method in brief: as §1
PC-3 [5] = assay: Induction of apoptosis in human PC-3 cells assessed as early apoptotic cells at 0.05 uM measured after 6 hrs by Alexa Fluor 488-annexin V/propidium iodide staining based flow cytometry (reference value: 6%); format: functional
PC-3 [6] = assay: Induction of morphological changes in human PC-3 cells assessed as loss of adhesion at 0.05 uM measured after 24 hrs in presence of antioxidant N-acetyl-L-cysteine by phase contrast microscopy; format: functional, cell-based; method in brief: as §1
PC-3 [7] = assay: Induction of apoptosis in human PC-3 cells assessed as effect on BAX gene expression at 0.05 uM measured after 3 hrs by qPCR analysis; format: functional, cell-based
Method in brief: (§4)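 Seeded 1×10^5 cells per well in 6-well plates; PC3 treated 3 h. Total RNA extracted, qPCR; each target normalized to reference gene (β-actin) by efficiency-corrected ΔΔCt (Pfaffl) against a control calibrator sample, efficiencies from amplification profiles. Mean ± SEM of four independent experiments.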

PC-3 [8] = assay: Cytotoxicity against human PC-3 cells assessed as cell growth inhibition at 0.05 uM measured after 48 hrs in presence of 0.5 to 50 uM NO scavenger carboxy-PTIO by CCK-8 assay; format: functional, cell-based
Method in brief: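 PC3 at 1×10^4 cells per well attached 24 h, pretreated 1 h with carboxy-PTIO (0, 0.50, 3.13, 6.25, 12.50, 25, 50 μM), then compound added for 48 h; washed three times with PBS, growth read by CCK-8 as percent inhibition versus control cells; two experiments in triplicate.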

PC-3 [9] = assay: Cell cycle arrest in human PC-3 cells assessed as increase in cell accumulation at G2/M phase in presence of antioxidant N-acetyl-L-cysteine at 0.05 uM measured after 3 hrs by propidium iodide staining based flow cytometry; format: functional; method in brief: as §2
PC-3 [10] = assay: Cell cycle arrest in human PC-3 cells assessed as reduction in cell accumulation at S phase in presence of antioxidant N-acetyl-L-cysteine at 0.05 uM measured after 3 hrs by propidium iodide staining based flow cytometry; format: functional; method in brief: as §2
PC-3 [11] = assay: Effect on NFE2L2 gene expression in human PC-3 cells at 0.05 uM measured after 3 hrs by qPCR analysis; format: functional, cell-based; method in brief: as §4
PC-3 [12] = assay: Induction of DNA damage in human PC-3 cells assessed as increase in phosphorylated gamma-H2AX expression at 0.05 uM measured after 6 hrs by DAPI staining based confocal laser scanning microscopy; format: functional, cell-based
Method in brief: (§5)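 γ-H2AX immunostaining: PC3 on coverslips (1×10^5 cells), serum-starved 18 h, then treated (methods state 1 h; legend states 6 h); fixed 3.7% formaldehyde, permeabilized 0.25% Triton X-100, blocked 3% albumin, anti-phospho-H2A.X Ser139 (1:500) then Alexa Fluor 488 secondary, DAPI nuclei; confocal, 500 cells per slide, three experiments; UVC 20 min positive control.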

PC-3 [13] = assay: Cell cycle arrest in human PC-3 cells assessed as increase in cell accumulation at sub-G1 phase at 0.05 uM measured after 3 hrs in presence of antioxidant N-acetyl-L-cysteine by propidium iodide staining based flow cytometry; format: functional; method in brief: as §2
PC-3 [14] = assay: Cell cycle arrest in human PC-3 cells assessed as down regulation of CCND1 gene expression at 0.24 uM measured after 3 hrs by qPCR analysis; format: functional, cell-based; method in brief: as §4
PC-3 [15] = assay: Induction of apoptosis in human PC-3 cells assessed as early apoptotic cells at 0.24 uM measured after 6 hrs by Alexa Fluor 488-annexin V/propidium iodide staining based flow cytometry (reference value: 6%); format: functional
PC-3 [16] = assay: Induction of morphological changes in human PC-3 cells assessed as cell rounding at 0.24 uM measured after 24 hrs by phase contrast microscopy; format: functional, cell-based; method in brief: as §1
PC-3 [17] = assay: Induction of morphological changes in human PC-3 cells assessed as reduction in cell density at 0.24 uM measured after 24 hrs in presence of antioxidant N-acetyl-L-cysteine by phase contrast microscopy; format: functional, cell-based; method in brief: as §1
PC-3 [18] = assay: Cell cycle arrest in human PC-3 cells assessed as accumulation of cells at sub-G1 phase at 0.24 uM measured after 3 hrs by propidium iodide staining based flow cytometry (reference value: 0.75 +/- 0.21%); format: functional; method in brief: as §2
PC-3 [19] = assay: Induction of DNA damage in human PC-3 cells assessed as increase in phosphorylated gamma-H2AX expression at 0.24 uM measured after 6 hrs by DAPI staining based confocal laser scanning microscopy; format: functional, cell-based; method in brief: as §5
PC-3 [20] = assay: Induction of apoptosis in human PC-3 cells assessed as necrotic cells at 0.24 uM measured after 6 hrs by Alexa Fluor 488-annexin V/propidium iodide staining based flow cytometry (reference value: 1.28%); format: functional
PC-3 [21] = assay: Induction of morphological changes in human PC-3 cells assessed as reduction in cell density at 0.24 uM measured after 24 hrs by phase contrast microscopy; format: functional, cell-based; method in brief: as §1
PC-3 [22] = assay: Induction of apoptosis in human PC-3 cells assessed as effect on BCL2 gene expression at 0.24 uM measured after 3 hrs by qPCR analysis; format: functional, cell-based; method in brief: as §4
PC-3 [23] = assay: Induction of apoptosis in human PC-3 cells assessed as effect on BAX gene expression at 0.24 uM measured after 3 hrs by qPCR analysis; format: functional, cell-based; method in brief: as §4
PC-3 [24] = assay: Cytotoxicity against human PC-3 cells assessed as reduction in cell viability at 0.24 uM measured after 24 hrs in presence of antioxidant N-acetyl-L-cysteine by SRB assay; format: functional, cell-based; method in brief: as §3
PC-3 [25] = assay: Induction of morphological changes in human PC-3 cells assessed as cell rounding at 0.24 uM measured after 24 hrs in presence of antioxidant N-acetyl-L-cysteine by phase contrast microscopy; format: functional, cell-based; method in brief: as §1
PC-3 [26] = assay: Cell cycle arrest in human PC-3 cells assessed as up regulation of CDKN1A gene expression at 0.24 uM measured after 3 hrs by qPCR analysis; format: functional, cell-based

Compound: COc1cc(/C=C/C(=O)N2CCC=CC2=O)cc(OC)c1OCCCCCCCCCCCCOc1no[n+]([O-])c1S(=O)(=O)c1ccccc1
- Activity (PC-3 [1]): Active
- Activity (PC-3 [2]): Active
- Activity (PC-3 [3]): inactive
- Activity (PC-3 [4]): inactive
- Activity (PC-3 [5]): 6.6%
- Activity (PC-3 [6]): inactive
- Activity (PC-3 [7]): inactive
- growth inhibition (GI) (PC-3 [8]): inactive
- Activity (PC-3 [9]): Active
- Activity (PC-3 [10]): Active
- Activity (PC-3 [11]): Active
- Activity (PC-3 [12]): Active
- Activity (PC-3 [13]): inactive

Compound: COc1cc(/C=C/C(=O)N2CCC=CC2=O)cc(OC)c1OCCCOc1no[n+]([O-])c1S(=O)(=O)c1ccccc1
- Activity (PC-3 [14]): Active
- Activity (PC-3 [15]): 9.17%
- Activity (PC-3 [16]): Active
- Activity (PC-3 [17]): inactive
- Activity (PC-3 [18]): 7.6%
- Activity (PC-3 [19]): Active
- Activity (PC-3 [20]): 0.81%
- Activity (PC-3 [21]): Active
- Activity (PC-3 [22]): inactive
- Activity (PC-3 [23]): inactive
- Activity (PC-3 [24]): inactive
- Activity (PC-3 [25]): inactive
- Activity (PC-3 [26]): Active

Source: ChEMBL document CHEMBL6134784, “Furoxan-piplartine hybrids as effective NO donors and ROS inducers in PC3 cancer cells: design, synthesis, and biological evaluation” (RSC Med Chem, 2024)
